Here are results for 14 compounds from ChEMBL document CHEMBL4673370, “Modifications at C(5) of 2-(2-Pyrrolidinyl)-Substituted 1,4-Benzodioxane Elicit Potent α4β2 Nicotinic Acetylcholine Receptor Partial Agonism with High Selectivity over the α3β4 Subtype” (J Med Chem, 2020).

Each structure is given as a SMILES string.

Neuronal acetylcholine receptor; alpha3/beta4, sequence (P30926 whole entry): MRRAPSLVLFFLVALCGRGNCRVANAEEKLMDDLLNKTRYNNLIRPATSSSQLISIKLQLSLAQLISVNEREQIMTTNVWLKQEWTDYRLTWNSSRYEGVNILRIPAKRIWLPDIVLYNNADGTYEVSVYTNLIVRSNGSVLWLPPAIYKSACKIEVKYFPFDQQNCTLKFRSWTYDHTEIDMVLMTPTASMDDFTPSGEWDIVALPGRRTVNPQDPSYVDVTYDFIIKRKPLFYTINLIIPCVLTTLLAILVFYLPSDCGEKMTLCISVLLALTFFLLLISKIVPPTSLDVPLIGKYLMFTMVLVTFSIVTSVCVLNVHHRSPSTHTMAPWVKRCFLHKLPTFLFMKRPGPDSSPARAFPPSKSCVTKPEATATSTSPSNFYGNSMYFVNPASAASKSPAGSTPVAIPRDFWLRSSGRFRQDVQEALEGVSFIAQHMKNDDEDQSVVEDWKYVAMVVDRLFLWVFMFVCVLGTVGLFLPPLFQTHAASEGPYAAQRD
Neuronal acetylcholine receptor; alpha3/beta4, sequence (P32297 whole entry): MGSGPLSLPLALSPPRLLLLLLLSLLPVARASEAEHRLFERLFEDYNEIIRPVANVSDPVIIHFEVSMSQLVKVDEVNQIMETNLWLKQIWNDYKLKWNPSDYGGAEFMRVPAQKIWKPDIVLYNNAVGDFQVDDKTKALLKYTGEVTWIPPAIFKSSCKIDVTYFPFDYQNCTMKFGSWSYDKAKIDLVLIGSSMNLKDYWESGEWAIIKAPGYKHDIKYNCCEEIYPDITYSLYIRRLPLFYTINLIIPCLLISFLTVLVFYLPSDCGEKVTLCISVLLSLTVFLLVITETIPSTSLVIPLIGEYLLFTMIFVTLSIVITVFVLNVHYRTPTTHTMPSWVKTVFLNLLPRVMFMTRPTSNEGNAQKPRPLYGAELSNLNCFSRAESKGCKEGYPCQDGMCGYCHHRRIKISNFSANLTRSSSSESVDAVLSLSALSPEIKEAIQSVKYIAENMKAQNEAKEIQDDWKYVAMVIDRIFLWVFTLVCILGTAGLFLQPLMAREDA
T1 sequence (P17787 whole entry, the tested form may be a part): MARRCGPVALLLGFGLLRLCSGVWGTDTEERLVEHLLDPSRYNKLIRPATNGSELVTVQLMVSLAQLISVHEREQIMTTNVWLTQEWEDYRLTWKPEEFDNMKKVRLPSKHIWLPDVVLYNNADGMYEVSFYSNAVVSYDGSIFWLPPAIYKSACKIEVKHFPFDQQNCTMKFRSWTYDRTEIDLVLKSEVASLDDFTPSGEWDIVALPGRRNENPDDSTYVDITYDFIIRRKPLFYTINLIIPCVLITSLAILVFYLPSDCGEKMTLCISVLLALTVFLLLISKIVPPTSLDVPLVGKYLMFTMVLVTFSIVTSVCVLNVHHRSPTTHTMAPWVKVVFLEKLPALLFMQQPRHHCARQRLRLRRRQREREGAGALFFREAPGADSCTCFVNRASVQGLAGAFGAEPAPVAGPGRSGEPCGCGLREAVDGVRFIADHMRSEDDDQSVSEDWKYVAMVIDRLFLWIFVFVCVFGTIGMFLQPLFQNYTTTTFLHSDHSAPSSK
T1 sequence (P43681 whole entry, the tested form may be a part): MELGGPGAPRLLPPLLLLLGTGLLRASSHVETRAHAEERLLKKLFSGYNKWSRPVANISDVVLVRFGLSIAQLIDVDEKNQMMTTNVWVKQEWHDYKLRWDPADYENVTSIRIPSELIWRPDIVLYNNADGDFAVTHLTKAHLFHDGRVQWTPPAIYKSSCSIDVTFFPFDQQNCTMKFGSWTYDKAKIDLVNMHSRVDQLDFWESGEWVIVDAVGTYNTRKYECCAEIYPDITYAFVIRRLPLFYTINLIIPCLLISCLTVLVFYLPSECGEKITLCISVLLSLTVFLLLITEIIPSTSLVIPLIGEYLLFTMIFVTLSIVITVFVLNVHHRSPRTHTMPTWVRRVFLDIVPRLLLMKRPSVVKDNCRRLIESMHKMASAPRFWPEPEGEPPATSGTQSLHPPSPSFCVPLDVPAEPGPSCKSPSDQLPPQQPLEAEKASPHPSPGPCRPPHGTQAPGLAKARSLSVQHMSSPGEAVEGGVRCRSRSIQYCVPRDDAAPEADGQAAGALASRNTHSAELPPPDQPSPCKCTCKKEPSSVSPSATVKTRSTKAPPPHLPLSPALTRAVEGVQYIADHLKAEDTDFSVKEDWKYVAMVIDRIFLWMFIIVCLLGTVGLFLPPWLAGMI

One assay addresses Neuronal acetylcholine receptor; alpha3/beta4 (Homo sapiens, UniProt P30926+P32297). Kind of assay: Displacement of [3H]-epibatidine from human alpha3beta4 transfected in HEK293 cell membranes preincubated for 5 mins followed by [3H]-epibatidine addition and measured after overnight incubation by liquid scintillation beta counter analysis. Set-up: species or system Membrane. In a few lines: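 Membranes (rat cerebral cortex for α4β2; HEK cells stably transfected with human α3β4) were pre-exposed to rising compound concentrations for 5 min. They were then incubated overnight at 4 °C with [3H]epibatidine (0.1 nM for α4β2, 0.25 nM for α3β4). Samples were filtered on PEI-soaked GFC filters and counted by β scintillation. Nonspecific binding was set with 100 nM epibatidine.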
A general note: Displacement assays read how much labelled ligand stays bound in the presence of the test substance.
`CN1CCC[C@H]1[C@H]1COc2c(cccc2[N+](=O)[O-])O1` had a Ki of 6.7 µM.

`CN1CCC[C@H]1[C@H]1COc2c(cccc2-c2ccccc2)O1` yielded a Ki of 5.3 µM.

Take `CN1CCC[C@H]1[C@@H]1COc2cc(O)ccc2O1`: the Ki is 1.9 µM.

`CN1CCC[C@H]1[C@@H]1COc2cc([N+](=O)[O-])ccc2O1` had a Ki of 15 µM.

For `CN1CCC[C@H]1[C@H]1COc2c(O)cccc2O1`, the Ki is over 100 µM.

For the compound `CN(C)c1ccc2c(c1)O[C@@H]([C@@H]1CCCN1C)CO2`, the affinity, expressed as Ki, was 25 µM.

`CN1CCC[C@H]1[C@H]1COc2cc(-c3ccccc3)ccc2O1`: the affinity corresponds to a Ki of 5.8 µM.

As for `CN1CCC[C@H]1[C@H]1COc2ccc(O)cc2O1`, the Ki stood at 0.7 µM.

For the compound `CN1CCC[C@H]1[C@@H]1COc2c(N)cccc2O1`, the Ki came to 3.9 µM. Against the preceding compound, the Ki is about 5.6-fold higher.

`CN1CCC[C@H]1[C@H]1COc2ccc(N)cc2O1` returned a Ki of 0.18 µM.

As for `CC(=O)Nc1ccc2c(c1)O[C@H]([C@@H]1CCCN1C)CO2`, the affinity, expressed as Ki, was 1.9 µM.

In another assay the target is Neuronal acetylcholine receptor subunit alpha-7 (Rattus norvegicus, UniProt Q05941). Kind of assay: Displacement of [125I]alpha-bungarotoxin from alpha7nAChR in rat hippocampus membranes preincubated for 5 mins followed by [125I]alpha-bungarotoxin addition and measured after overnight incubation by liquid scintillation beta counter analysis. It counts as cell membranes, Membrane.
Neuronal acetylcholine receptor subunit alpha-7, sequence (Q05941 whole entry): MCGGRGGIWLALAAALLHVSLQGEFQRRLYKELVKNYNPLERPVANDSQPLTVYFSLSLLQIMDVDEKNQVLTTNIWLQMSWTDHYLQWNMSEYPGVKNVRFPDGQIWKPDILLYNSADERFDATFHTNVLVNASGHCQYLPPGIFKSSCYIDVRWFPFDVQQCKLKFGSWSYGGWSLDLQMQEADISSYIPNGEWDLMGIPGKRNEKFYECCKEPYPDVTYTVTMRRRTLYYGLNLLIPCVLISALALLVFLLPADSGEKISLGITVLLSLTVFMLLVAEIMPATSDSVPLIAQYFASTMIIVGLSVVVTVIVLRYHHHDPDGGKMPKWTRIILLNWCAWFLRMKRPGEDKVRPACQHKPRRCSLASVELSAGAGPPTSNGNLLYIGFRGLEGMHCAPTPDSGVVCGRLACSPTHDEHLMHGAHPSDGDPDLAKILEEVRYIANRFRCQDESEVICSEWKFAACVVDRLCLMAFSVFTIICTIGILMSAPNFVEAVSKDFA
Turning to `CN1CCC[C@H]1[C@@H]1COc2ncccc2O1`, the Ki worked out at 89 µM.

`CN1CCC[C@H]1[C@H]1COc2c(cccc2-c2ccccc2)O1` came in with a Ki of 50 µM.

`CN1CCC[C@H]1[C@@H]1COc2cc(O)ccc2O1` registered a Ki of 26.8 µM. This Ki lies about 1.9-fold lower than the previous one.

Take `CN1CCC[C@H]1[C@@H]1COc2cc([N+](=O)[O-])ccc2O1`: the Ki worked out at 31.5 µM. The Ki values of the last two compounds are within 1.5-fold of each other.

For the compound `CN(C)c1ccc2c(c1)O[C@@H]([C@@H]1CCCN1C)CO2`, the Ki is over 10 µM.

With `CN1CCC[C@H]1[C@H]1COc2cc(-c3ccccc3)ccc2O1`, the affinity, expressed as Ki, was 2.1 µM. That is a single-digit micromolar value.

As for `CN1CCC[C@H]1[C@@H]1COc2c(N)cccc2O1`, the Ki stood at 109 µM. This Ki is about 52-fold higher than that of the compound before.

`CN1CCC[C@H]1[C@H]1COc2ccc(N)cc2O1`: the Ki stood at 19.1 µM. This Ki lies about 5.7-fold lower than the previous one.

As for `CC(=O)Nc1ccc2c(c1)O[C@H]([C@@H]1CCCN1C)CO2`, the Ki was over 10 µM.

A further assay concerns the target T1, Neuronal acetylcholine receptor; alpha4/beta2 (Homo sapiens, UniProt P17787+P43681). Description: Partial agonist activity at wild type human alpha4beta2 transfected in rat GH4-C1 cells assessed as maximum response at holding potential of -70 mV by whole cell patch clamp electrophysiology method relative to ACh. The class given is cell-based. In a few lines:
(§1)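 GH4C1 cells were transiently transfected by magnetofection with 0.5 μg of each human subunit cDNA (wild-type or S108A α4β2; α3β4). Whole-cell currents were recorded in HEPES-buffered saline at pH 7.3, with CsCl/BAPTA pipettes and fast perfusion of agonist. Concentrations were applied sequentially, and peak currents were normalized to 100 μM ACh on the same cell. EC50, Imax and Hill coefficient came from a Hill-equation fit.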
For orientation: Patch clamp records ionic current or voltage across a cell membrane.
On to `CN1CCC[C@H]1[C@@H]1COc2ncccc2O1`, for which the Imax was found to be 26%.

The test system of another assay is GH4-C1. Description: Agonist activity at human alpha4beta2 S108A mutant transfected in rat GH4-C1 cells assessed as maximum response at holding potential of -70 mV by whole cell patch clamp electrophysiology method relative to ACh. The class given is cell-based. In a few lines: as §1
On to `CN1CCC[C@H]1[C@@H]1COc2ncccc2O1`, for which the Imax turned out to be 26%.

As to `CN1CCC[C@H]1[C@@H]1COc2ccc(O)cc2O1`, the Imax turned out to be 29%.

System in a further assay: not listed separately
Kind of assay: Selectivity index, ratio of Ki for displacement of [3H]-Epibatidine from wild type human alpha4beta2 nAChR transfected in Hela cell membrane to Ki for displacement of [3H]-Epibatidine from human alpha4beta2 nAChR S108A mutant transfected in Hela cell membrane. The class given is cell membranes. The gist of the method: (§2)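 HeLa cells were transiently transfected (JetPEI) with 7.5 μg each of α4 and β2 (wild-type or mutant) cDNA and harvested after 24 h. Membranes were pre-exposed to compounds for 5 min, then incubated overnight at 4 °C with 0.1 nM [3H]epibatidine, filtered and counted by β scintillation. Ki came from the Cheng–Prusoff equation, three independent experiments in duplicate.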
Consider `CN1CCC[C@H]1[C@@H]1COc2ncccc2O1`, for which the Ratio Ki stood at 0.43.

As to `CN1CCC[C@H]1[C@@H]1COc2ccccc2O1`, the Ratio Ki was 1.29.

For `CN1CCC[C@H]1[C@@H]1COc2ccc(O)cc2O1`, the Ratio Ki turned out to be 5.6.

System in a further assay: not listed separately
Kind of assay: Displacement of [3H]-epibatidine from human alpha4beta2 nAChR S108A mutant transfected in human Hela cell membranes preincubated for 5 mins followed by [3H]-Epibatidine addition and measured after overnight incubation by liquid scintillation beta counter analysis. The gist of the method: as §2
As for `CN1CCC[C@H]1[C@@H]1COc2ncccc2O1`, the affinity corresponds to a Ki of 0.265 µM.

As for `CN1CCC[C@H]1[C@@H]1COc2ccccc2O1`, the affinity, expressed as Ki, was 0.912 µM.

On to `CN1CCC[C@H]1[C@@H]1COc2ccc(O)cc2O1`, for which affinity was put at a Ki of 0.0012 µM. This Ki lies about 760-fold lower than the previous one.

System in a further assay: not listed separately
Kind of assay: Agonist activity at human alpha4beta2 S108A mutant transfected in rat GH4-C1 cells at holding potential of -70 mV by whole cell patch clamp electrophysiology method. The class given is cell-based. In a few lines: as §1
Compound `CN1CCC[C@H]1[C@@H]1COc2ncccc2O1` came in with an EC50 of 2.6 µM.

As for `CN1CCC[C@H]1[C@@H]1COc2ccc(O)cc2O1`, the EC50 stood at 3.8 µM.

For a further assay, the target named is T1, Neuronal acetylcholine receptor; alpha4/beta2. Kind of assay: Agonist activity at wild type human alpha4beta2 transfected in rat GH4-C1 cells at holding potential of -70 mV by whole cell patch clamp electrophysiology method. The class given is cell-based. The gist of the method:
as §1
As for `CN1CCC[C@H]1[C@@H]1COc2ncccc2O1`, a half-maximal response (EC50) required 2.6 µM.

As for `CN1CCC[C@H]1[C@@H]1COc2ccc(O)cc2O1`, a half-maximal response (EC50) required 3.8 µM.

In another assay the target is Neuronal acetylcholine receptor; alpha4/beta2 (Rattus norvegicus, UniProt P09483+P12390). Description: Displacement of [3H]-Epibatidine from alpha4beta2 nAChR in rat cerebral cortex membrane preincubated for 5 mins followed by [3H]-Epibatidine addition and measured after overnight incubation by liquid scintillation beta counter analysis. It counts as cell membranes. In a few lines: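 Membranes (rat cerebral cortex for α4β2; HEK cells stably transfected with human α3β4) were pre-exposed to rising compound concentrations for 5 min. Samples were filtered on PEI-soaked GFC filters and counted by β scintillation. Nonspecific binding was set with 100 nM epibatidine.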
Neuronal acetylcholine receptor; alpha4/beta2 (Rattus norvegicus, UniProt P09483+P12390), sequence (P09483 whole entry): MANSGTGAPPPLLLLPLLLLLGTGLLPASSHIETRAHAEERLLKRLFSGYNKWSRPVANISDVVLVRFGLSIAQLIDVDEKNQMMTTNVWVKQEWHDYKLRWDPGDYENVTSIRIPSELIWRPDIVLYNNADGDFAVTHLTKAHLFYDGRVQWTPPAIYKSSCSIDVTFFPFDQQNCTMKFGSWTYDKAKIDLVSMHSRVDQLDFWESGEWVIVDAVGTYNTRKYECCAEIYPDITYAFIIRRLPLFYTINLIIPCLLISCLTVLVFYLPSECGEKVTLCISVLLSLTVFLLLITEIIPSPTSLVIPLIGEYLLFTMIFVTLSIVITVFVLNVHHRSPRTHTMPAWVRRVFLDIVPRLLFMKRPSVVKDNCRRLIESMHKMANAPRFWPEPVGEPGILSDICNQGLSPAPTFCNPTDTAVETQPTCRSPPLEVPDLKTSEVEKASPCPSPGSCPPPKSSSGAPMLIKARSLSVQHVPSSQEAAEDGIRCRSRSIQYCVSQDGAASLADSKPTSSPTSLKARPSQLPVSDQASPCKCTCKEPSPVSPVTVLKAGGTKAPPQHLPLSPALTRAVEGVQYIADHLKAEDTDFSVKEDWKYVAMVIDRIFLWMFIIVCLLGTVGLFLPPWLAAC
Neuronal acetylcholine receptor; alpha4/beta2 (Rattus norvegicus, UniProt P09483+P12390), sequence (P12390 whole entry): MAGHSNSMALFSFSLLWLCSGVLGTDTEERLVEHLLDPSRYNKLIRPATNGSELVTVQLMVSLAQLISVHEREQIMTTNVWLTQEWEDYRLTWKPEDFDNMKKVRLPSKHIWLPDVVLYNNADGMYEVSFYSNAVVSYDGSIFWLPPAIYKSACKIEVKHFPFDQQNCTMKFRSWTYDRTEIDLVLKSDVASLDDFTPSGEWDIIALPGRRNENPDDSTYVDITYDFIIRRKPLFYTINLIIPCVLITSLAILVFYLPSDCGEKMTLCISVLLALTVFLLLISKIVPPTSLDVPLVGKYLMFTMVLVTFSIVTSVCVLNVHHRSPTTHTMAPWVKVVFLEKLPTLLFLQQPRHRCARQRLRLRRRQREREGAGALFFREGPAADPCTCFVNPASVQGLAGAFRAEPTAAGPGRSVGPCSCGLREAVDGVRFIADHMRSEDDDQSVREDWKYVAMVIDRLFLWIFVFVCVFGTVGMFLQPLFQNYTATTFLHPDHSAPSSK
Take `CN1CCC[C@H]1[C@@H]1COc2ncccc2O1`: affinity was put at a Ki of 0.41 µM.

The compound `CN1CCC[C@H]1[C@H]1COc2c(cccc2[N+](=O)[O-])O1` came in with a Ki of 0.335 µM.

On to `CN1CCC[C@H]1[C@H]1COc2c(cccc2-c2ccccc2)O1`, for which the Ki worked out at 7.3 µM. This Ki lies about 22-fold higher than the previous one.

In the case of `CN1CCC[C@H]1[C@@H]1COc2cc(O)ccc2O1`, the Ki worked out at 50 µM.

For `CN1CCC[C@H]1[C@@H]1COc2cc([N+](=O)[O-])ccc2O1`, the affinity, expressed as Ki, was 46 µM.

`CN1CCC[C@H]1[C@H]1COc2c(O)cccc2O1` returned a Ki of 1.7 µM. This Ki lies about 27-fold lower than the previous one.

`CN(C)c1ccc2c(c1)O[C@@H]([C@@H]1CCCN1C)CO2` returned a Ki of 49 µM.

Compound `CN1CCC[C@H]1[C@H]1COc2cc(-c3ccccc3)ccc2O1` returned a Ki of 92 µM.

Consider `CN1CCC[C@H]1[C@@H]1COc2c(N)cccc2O1`, for which the Ki is 7.1 µM.

In turn, `CN1CCC[C@H]1[C@H]1COc2ccc(N)cc2O1` showed a Ki of 0.14 µM.

`CC(=O)Nc1ccc2c(c1)O[C@H]([C@@H]1CCCN1C)CO2` had a Ki of 6.5 µM.

Another assay concerns the target T1, Neuronal acetylcholine receptor; alpha4/beta2. Description: Partial agonist activity at human alpha4beta2 transfected in rat GH4-C1 cells assessed as maximum response at holding potential of -70 mV by whole cell patch clamp electrophysiology method relative to ACh. The class given is cell-based. The gist of the method:
as §1
For `CN1CCC[C@H]1[C@@H]1COc2ncccc2O1`, the Imax was found to be 24.2%.

The target is the same in a further assay. Kind of assay: Displacement of [3H]-epibatidine from wild type human alpha4beta2 nAChR transfected in human Hela cell membranes preincubated for 5 mins followed by [3H]-epibatidine addition and measured after overnight incubation by liquid scintillation beta counter analysis. The gist of the method:
as §2
`CN1CCC[C@H]1[C@@H]1COc2ncccc2O1` showed a Ki of 0.114 µM. That is a sub-micromolar value.

For `CN1CCC[C@H]1[C@@H]1COc2ccccc2O1`, the Ki came out at 1.17 µM.

As to `CN1CCC[C@H]1[C@@H]1COc2ccc(O)cc2O1`, the affinity corresponds to a Ki of 0.0067 µM.

As usually defined, the Ki is a dissociation constant, usually derived from enzyme kinetics or from competition with a known ligand. High values mean a looser hold on the target, low ones a stronger hold on the target. What is called EC50 is the concentration needed to bring the measured effect to its halfway point. High values mean weaker potency, low ones greater potency.
